According to ChEMBL document CHEMBL2146441, “2,6-Disubstituted imidazo[2,1-b][1,3,4]thiadiazoles: search for anticancer agents” (2012):

Experiments:
Type in all cases: functional
SN12C [1] = test: Cytotoxicity against human SN12C cells assessed as cell growth at 10^-4 M after 48 hrs by SRB assay; settings: read-out: Activity
OVCAR-8 = test: Cytotoxicity against human OVCAR8 cells assessed as cell growth at 10^-8 M after 48 hrs by SRB assay; settings: OVCAR-8, 48 h, read-out: Activity
MCF7 [2] = test: Growth inhibition of human MCF7 cells after 48 hrs by SRB assay; settings: MCF7, 48 h
Method in brief: (§1)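 Adherent NCI-60 lines grown in RPMI 1640 with 5% FBS, seeded at 5000–40,000 cells/well, and preincubated 24 h at 37 °C, 5% CO2. Compound, stocked in DMSO, given either once at 10^-5 M or at five 10-fold dilutions for 48 h. Cells fixed with cold TCA (final 10%), stained with 0.4% SRB, and read at 515 nm. GI50 taken as 50% reduction in net protein increase versus time-zero and control plates.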

MOLT-4 = test: Cytotoxicity against human MOLT4 cells assessed as cell growth at 10^-7 M after 48 hrs by SRB assay; settings: MOLT-4, 48 h, read-out: Activity
SF-539 [3] = test: Cytotoxicity against human SF539 cells assessed as cell growth at 10^-4 M after 48 hrs by SRB assay; settings: SF-539, 48 h, read-out: Activity
MDA-MB-435 = test: Cytotoxicity against human MDA-MB-435 cells assessed as cell growth at 10^-8 M after 48 hrs by SRB assay; settings: MDA-MB-435, 48 h, read-out: Activity
HCC 2998 [4] = test: Cytotoxicity against human HCC2998 cells assessed as cell growth at 10^-4 M after 48 hrs by SRB assay; settings: HCC 2998, 48 h, read-out: Activity
Method in brief: (§2)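 NCI-60 screen: lines kept in RPMI 1640 with 5% FBS, seeded at 5000–40,000 cells/well by doubling time, preincubated 24 h at 37 °C in 5% CO2. Time-zero plates TCA-fixed at drug addition. DMSO stocks diluted in medium, 48 h exposure. Fixation in cold TCA (final 10% adherent, 16% suspension), 0.4% SRB stain, solubilised in 10 mM Tris base, A515. Percent growth computed against control and time-zero.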

NCI-H460 = test: Cytotoxicity against human NCI-H460 cells assessed as cell growth at 10^-8 M after 48 hrs by SRB assay; settings: NCI-H460, 48 h, read-out: Activity
UO-31 = test: Cytotoxicity against human UO31 cells assessed as cell growth at 10^-7 M after 48 hrs by SRB assay; settings: UO-31, 48 h, read-out: Activity
HOP-92 [5] = test: Cytotoxicity against human HOP92 cells assessed as cell growth at 10^-8 M after 48 hrs by SRB assay; settings: HOP-92, 48 h, read-out: Activity
Method in brief: (§3)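 NCI-60 five-dose screen. Cells were grown in RPMI 1640 with 5% FBS and seeded at 5000–40,000 cells/well according to doubling time. They were pre-incubated 24 h at 37 °C in 5% CO₂, and time-zero (Tz) plates were TCA-fixed at drug addition. Five 10-fold dilutions of DMSO stock were applied for 48 h. Read-out was SRB staining, 515 nm absorbance, with percent growth calculated versus Tz and untreated control.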

A498 [6] = test: Cytotoxicity against human A498 cells assessed as cell growth at 10^-4 M after 48 hrs by SRB assay; settings: A498, 48 h, read-out: Activity; method in brief: as §2
SN12C [7] = test: Cytotoxicity against human SN12C cells assessed as cell growth at 10^-6 M after 48 hrs by SRB assay; settings: read-out: Activity
LOX IMVI [8] = test: Cytotoxicity against human LOXIMVI cells assessed as cell growth at 10^-7 M after 48 hrs by SRB assay; settings: read-out: Activity
DU-145 = test: Cytotoxicity against human DU145 cells assessed as cell growth at 10^-6 M after 48 hrs by SRB assay; settings: DU-145, 48 h, read-out: Activity; method in brief: as §2
[9] = Growth inhibition of human NCI-ADR-RES cells after 48 hrs by SRB assay; method in brief: as §1
RXF 393 = test: Cytotoxicity against human RXF393 cells assessed as cell growth at 10^-6 M after 48 hrs by SRB assay; settings: RXF 393, 48 h, read-out: Activity
HCC 2998 [10] = test: Cytotoxicity against human HCC2998 cells assessed as cell growth at 10^-5 M after 48 hrs by SRB assay; settings: HCC 2998, 48 h, read-out: Activity; method in brief: as §3
[11] = Cytotoxicity against human […] cells assessed as cell growth at 10^-8 M after 48 hrs by SRB assay; settings: 48 h, read-out: Activity
T47D = test: Growth inhibition of human T47D cells after 48 hrs by SRB assay; settings: for CC50: read-out: LC50 (the source's name); method in brief: as §1
HOP-92 [12] = test: Cytotoxicity against human HOP92 cells assessed as cell growth at 10^-4 M after 48 hrs by SRB assay; settings: HOP-92, 48 h, read-out: Activity; method in brief: as §3
A498 [13] = test: Cytotoxicity against human A498 cells assessed as cell growth at 10^-7 M after 48 hrs by SRB assay; settings: A498, 48 h, read-out: Activity; method in brief: as §2
TK-10 = test: Cytotoxicity against human TK10 cells assessed as cell growth at 10^-5 M after 48 hrs by SRB assay; settings: TK-10, 48 h, read-out: Activity
SNB-19 = test: Cytotoxicity against human SNB19 cells assessed as cell growth at 10^-8 M after 48 hrs by SRB assay; settings: SNB-19, 48 h, read-out: Activity
LOX IMVI [14] = test: Cytotoxicity against human LOXIMVI cells assessed as cell growth at 10^-5 M after 48 hrs by SRB assay; settings: read-out: Activity
SF-539 [15] = test: Cytotoxicity against human SF539 cells assessed as cell growth at 10^-7 M after 48 hrs by SRB assay; settings: SF-539, 48 h, read-out: Activity
NCI-H522 = test: Growth inhibition of human NCI-H522 cells after 48 hrs by SRB assay; settings: NCI-H522, 48 h; for CC50: read-out: LC50 (the source's name); method in brief: as §1
MCF7 [16] = test: Cytotoxicity against human MCF7 cells assessed as cell growth at 10^-5 M after 48 hrs by SRB assay; settings: MCF7, 48 h, read-out: Activity
HCT-116 = test: Cytotoxicity against human HCT116 cells assessed as cell growth at 10^-5 M after 48 hrs by SRB assay; settings: HCT-116, 48 h, read-out: Activity; method in brief: as §3
[17] = Cytotoxicity against human […] cells assessed as cell growth at 10^-7 M after 48 hrs by SRB assay; settings: 48 h, read-out: Activity
NCI-H322M = test: Cytotoxicity against human NCI-H322M cells assessed as cell growth at 10^-7 M after 48 hrs by SRB assay; settings: read-out: Activity
EKVX = test: Growth inhibition of human EKVX cells after 48 hrs by SRB assay; method in brief: as §1
HCC 2998 [18] = test: Cytotoxicity against human HCC2998 cells assessed as cell growth at 10^-7 M after 48 hrs by SRB assay; settings: HCC 2998, 48 h, read-out: Activity; method in brief: as §3

Compound `COc1ccc(-c2nn3cc(-c4ccc(O)cc4O)nc3s2)cc1` has a growth at 100 µM (SN12C [1]) of 2%, a growth at 0.01 µM (OVCAR-8) of 102% and a GI50 (MCF7 [2]) of 1.98 µM. For the same compound, the LC50 (50% cell kill) (MCF7 [2]) was greater than 100 µM, the TGI (MCF7 [2]) was 21.6 µM and the growth at 0.1 µM (MOLT-4) was 89%. It also gave a growth at 100 µM (SF-539 [3]) of -47%, a growth at 0.01 µM (MDA-MB-435) of 97% and a growth at 100 µM (HCC 2998 [4]) of -3%. It also gave a growth at 0.01 µM (NCI-H460) of 101%, a growth at 0.1 µM (UO-31) of 83% and a growth at 0.01 µM (HOP-92 [5]) of 73%. The growth at 100 µM (A498 [6]) was -37%, the growth at 1 µM (SN12C [7]) was 80% and the growth at 0.1 µM (LOX IMVI [8]) was 94%. It also gave a growth at 1 µM (DU-145) of 91%, a GI50 [9] of 2.94 µM and an LC50 [9] greater than 100 µM. It also gave a TGI [9] of 44.9 µM, a growth at 1 µM (RXF 393) of 55% and a growth at 10 µM (HCC 2998 [10]) of 34%. It also gave a growth at 0.01 µM [11] of 100%, a GI50 (T47D) of 1.63 µM and a TGI (T47D) of 5.15 µM. For the same compound, the CC50 (T47D) was greater than 100 µM, the growth at 100 µM (HOP-92 [12]) was -21% and the growth at 0.1 µM (A498 [13]) was 70%. The growth at 10 µM (TK-10) was 7%, the growth at 0.01 µM (SNB-19) was 93% and the growth at 10 µM (LOX IMVI [14]) was 4%. The growth at 0.1 µM (SF-539 [15]) was 101%, the GI50 (NCI-H522) was 1.88 µM and the TGI (NCI-H522) was 11.2 µM. The CC50 (NCI-H522) was greater than 100 µM, the growth at 10 µM (MCF7 [16]) was 3% and the growth at 10 µM (HCT-116) was -62%. For the same compound, the growth at 0.1 µM [17] was 95%, the growth at 0.1 µM (NCI-H322M) was 83% and the GI50 (EKVX) was 1.95 µM. The LC50 (concentration killing 50% of cells) (EKVX) was greater than 100 µM, the TGI (EKVX) was 41.2 µM and the growth at 0.1 µM (HCC 2998 [18]) was 94%.

Compound `COc1ccc(-c2nn3cc(-c4cccc(N)c4)nc3s2)cc1` has a growth at 100 µM (SN12C [1]) of 4%, a growth at 0.01 µM (OVCAR-8) of 104% and a GI50 (MCF7 [2]) of 2.2 µM. It also gave an LC50 (50% cell kill) (MCF7 [2]) greater than 100 µM, a TGI (MCF7 [2]) of 20.3 µM and a growth at 0.1 µM (MOLT-4) of 100%. It also gave a growth at 100 µM (SF-539 [3]) of -68%, a growth at 0.01 µM (MDA-MB-435) of 95% and a growth at 100 µM (HCC 2998 [4]) of 6%. The growth at 0.01 µM (NCI-H460) was 100%, the growth at 0.1 µM (UO-31) was 81% and the growth at 0.01 µM (HOP-92 [5]) was 71%. The growth at 100 µM (A498 [6]) was -67%, the growth at 1 µM (SN12C [7]) was 73% and the growth at 0.1 µM (LOX IMVI [8]) was 92%. For the same compound, the growth at 1 µM (DU-145) was 93%, the GI50 [9] was 4.46 µM and the LC50 [9] was greater than 100 µM. It also gave a TGI [9] of 55.1 µM, a growth at 1 µM (RXF 393) of 63% and a growth at 10 µM (HCC 2998 [10]) of 51%. It also gave a growth at 0.01 µM [11] of 96%, a GI50 (T47D) of 1.37 µM and a TGI (T47D) of 21.2 µM. It also gave a CC50 (T47D) greater than 100 µM, a growth at 100 µM (HOP-92 [12]) of -52% and a growth at 0.1 µM (A498 [13]) of 79%. For the same compound, the growth at 10 µM (TK-10) was 41%, the growth at 0.01 µM (SNB-19) was 96% and the growth at 10 µM (LOX IMVI [14]) was 26%. The growth at 0.1 µM (SF-539 [15]) was 100%, the GI50 (NCI-H522) was 1.63 µM and the TGI (NCI-H522) was 14 µM. The CC50 (NCI-H522) was 51.1 µM, the growth at 10 µM (MCF7 [16]) was 21% and the growth at 10 µM (HCT-116) was 16%. For the same compound, the growth at 0.1 µM [17] was 83%, the growth at 0.1 µM (NCI-H322M) was 95% and the GI50 (EKVX) was 1.01 µM. It also gave an LC50 (concentration killing 50% of cells) (EKVX) greater than 100 µM, a TGI (EKVX) of 12.8 µM and a growth at 0.1 µM (HCC 2998 [18]) of 96%.
